# Compound activity from PubChem.
# Compounds with a hit are over-represented: about 3.1% of the library has one in this group of screens.
# KCNK3 inh: human KCNK3 channel inhibition, primary screen; O14649; CHO-KCNK3 thallium flux, FluxOR fluorescence; hits give low values; B-score at 10 µM; hit rate 0.84% among 340,000;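 active means B-score under library mean minus 4 SD, starting fluorescence ratio at most library mean plus 5 SD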;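 further: more negative B-score means stronger inhibition of thallium flux through KCNK3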
# KCNQ1 pot: potentiates or activates the human KCNQ1 potassium channel; CHO-K1 KCNQ1, thallium flux FluxOR fluorescence; hits give high values; B-score at 10 µM; hit rate 0.35% among 310,000; AID 2648;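 active means fluorescence ratio B-score, a plate-corrected score, at least three library SD, with initial intensity B-score within 5 SD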
#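 assay system = CHO-K1 cells stably expressing KCNQ1 | medium = assay buffer, equal DMSO in all wells | timing = 37 °C overnight plating, 90-min dark dye load, 20-min compound pretreatment | measured by = kinetic FluxOR thallium fluorescence, 10-s 1-Hz baseline, 110-s post-stimulus read | measure = fluorescence change relative to baseline, converted to B score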
# KCNK9 inh: human KCNK9 channel inhibition | Q9NPC2 | HEK293 KCNK9, FluxOR thallium flux fluorescence; hits give low values | B-score at 10 µM | hit rate 1.2% among 310,000 | AID 488922;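 active means ratio B-score over 3 SD below the library mean, with starting fluorescence within 5 SD of its mean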;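 further: negative B-score means less thallium flux so channel inhibition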
# Target sequence (Q9NPC2 whole entry, looked up): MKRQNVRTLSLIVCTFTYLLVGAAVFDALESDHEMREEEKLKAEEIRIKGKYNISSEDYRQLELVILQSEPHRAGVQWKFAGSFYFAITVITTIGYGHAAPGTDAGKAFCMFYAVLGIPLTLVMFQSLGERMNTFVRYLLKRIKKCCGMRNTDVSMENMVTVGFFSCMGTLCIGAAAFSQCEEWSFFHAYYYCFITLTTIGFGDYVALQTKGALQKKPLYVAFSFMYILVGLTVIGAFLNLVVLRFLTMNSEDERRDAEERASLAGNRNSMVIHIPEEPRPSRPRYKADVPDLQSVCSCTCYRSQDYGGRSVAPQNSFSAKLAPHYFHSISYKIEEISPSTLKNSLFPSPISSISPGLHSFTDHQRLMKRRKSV
# KCNQ1 inh: blocks the human KCNQ1 potassium channel; B-score at 10 µM; CHO-K1 KCNQ1, FluxOR thallium flux fluorescence; hits give high values; hit rate 1.3% among 310,000; P51787;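 active means compounds whose thallium flux B-score, printed positive for inhibition, exceeds three library SD while starting fluorescence stays within three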;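 further: channel opened by potassium depolarization with thallium stimulus after 20 min compound exposure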
# hERG protect: shields human hERG channel from block by proarrhythmic agents; hit rate 0.51% among 310,000; AID 1511; activation (rescue from dofetilide block), less the hit threshold, % at 10 µM; CHO-hERG, FluxOR thallium flux, dofetilide IC70 present; Q12809;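 active means activation above the mean of controls blocked by dofetilide plus 5 SD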;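 further: thallium influx through hERG after potassium depolarization seen as dye fluorescence rise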
# KCNQ1 block val: reconfirmed blocker of the human KCNQ1 potassium channel; shares compounds with KCNQ1 inh; KCNQ1 cell line, FluxOR thallium flux fluorescence; inhibition, % at 10 µM; hit rate 93% among 1,600; AID 588353;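 active means primary screen active, with duplicate mean exceeding buffer control mean plus 3 SD of buffer wells, cut at about 28% in these data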;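 further: 0% = buffer control ratio and 100% = XE991 inhibitor control ratio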
# CHO KCNQ1 ctr: counter-screen for KCNQ1 inhibitors: effect in parental CHO cells; shares compounds with KCNQ1 inh; parental CHO-K1, FluxOR thallium flux fluorescence ratio; hits give low values; zero means no signal rise above baseline; fluorescence ratio (Tl flux) at 10 µM; hit rate 21% among 1,600;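 active means mean of duplicate thallium-flux fluorescence ratios in parental host cells more than 5 SD below the buffer control mean, cut at about 0.38 in these data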;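 further: ratio is peak minus minimum fluorescence divided by baseline fluorescence; actives read low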
# KCNQ1 ephys val: human KCNQ1 inhibition validated by electrophysiology. shares compounds with KCNQ1 inh. KCNQ1-CHO cells, automated patch clamp current. calls only at 10 µM. hit rate 20% among 490. AID 624120;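 active means KCNQ1 current drop exceeding 3 SD of negative control wells, seen in both duplicate runs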;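 further: steady state current during a 2 s step from -80 to +40 mV; negative values mean current inhibition and positive values mean potentiation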
# KCNQ2 spec: selectivity of KCNQ1 inhibitors: inhibition of rat KCNQ2 channel; inhibition, % at 10 µM; hit rate 71% among 1,600; KCNQ2 cells, FluxOR thallium flux fluorescence; shares compounds with KCNQ1 inh;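 active means mean percent inhibition of the KCNQ2 thallium signal more than 5 SD above the buffer-only control wells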;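 further: KCNQ2 expressed in CHO cells; 0% = buffer control wells and 100% = XE-991 inhibitor control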
# KCNQ1 KCNE1 spec: selectivity of KCNQ1 inhibitors: inhibition of human KCNQ1/KCNE1 channel. KCNQ1/KCNE1 cells, FluxOR thallium flux fluorescence. shares compounds with KCNQ1 inh. hit rate 77% among 1,600. inhibition, % at 10 µM;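 active means mean percent inhibition of duplicate wells above the buffer-only control mean plus 3 SD of those controls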;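 further: 0% = buffer only wells and 100% = XE-991 inhibitor control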
# * marks the source's active call; other numbers are inactive results; i = inactive; · = not tested or not shown; + = active, no number.
SMILES,KCNK3 inh,KCNQ1 pot,KCNK9 inh,KCNQ1 inh,hERG protect,KCNQ1 block val,CHO KCNQ1 ctr,KCNQ2 spec,KCNQ1 KCNE1 spec,others
C/C(O)=c1/ccc2cccc3nc(C)nc1c23,i,i,i,8*,-28,117*,0.25*,i,i,
COC(=O)C1=C(C(=O)OC)[C@@H]2N(C)c3ccccc3[C@@]23C[C@@H](CO)N=C3N1,·,i,i,i,-7,·,·,·,·,
COc1ccc(NC(=O)c2cc(-c3cc(C)cc(C)c3O)n[nH]2)cc1Cl,-9.2*,i,i,8*,-8,168*,0.27*,114%*,+,
COc1ccc(C(=O)C2CCCN(Cc3cc(Cl)ccc3O)C2)c(OC)c1 (stereo not given),i,i,i,6*,-13,62*,0.41,122%*,86%*,
c1coc(CNc2nc(N3CCCCC3)nc3ccccc23)c1,i,i,i,9*,-16,60*,0.38*,72%*,62%*,
Cc1ccc(C(C(=O)NC2CCCC2)N(Cc2ccc3c(c2)OCO3)C(=O)c2snc(C(N)=O)c2N)cc1 (stereo not given),i,i,i,i,-9,·,·,·,·,
CCN(CC(=O)Nc1ccccc1OC)C(=O)COc1ccc(C#N)cc1,i,·,·,·,·,·,·,·,·,
Cc1nc(-c2cccc(NC(=O)c3ccc(Br)o3)c2)cs1,i,i,i,i,-28,·,·,·,·,
CCC(C)NC(=O)Cn1nc(Cc2ccncc2)c2ccccc2c1=O (stereo not given),i,i,i,i,-7,·,·,·,·,
CCCOc1ccc(Br)cc1CSC(=N)N,i,i,i,9*,-16,100*,0.46,78%*,46%*,KCNQ1 ephys val=+
Cc1ccc(NC(=O)CSCC(=O)Nc2ccccc2N2CCCCC2)cc1,i,i,i,8*,-16,114*,0.42,i,168%*,KCNQ1 ephys val=+
O=C(NC1CCCCCC1)C(=S)N1CCOCC1,i,i,i,i,-10,·,·,·,·,
COc1cc(/C=C/c2nc(-c3ccccc3O)n[nH]2)cc(OC)c1OC,i,i,i,6*,-34,116*,0.38,113%*,190%*,
CCCCCCCN1C2=NCCCN2c2ccccc21,i,i,i,7*,-15,50*,0.51,i,55%*,
O=C(Nc1ccccc1)Nc1cccc(Cl)c1,i,i,i,13*,-13,86*,0.51,72%*,i,
CCN(CC)S(=O)(=O)c1cc(NC(=O)C(C)N2CCN(Cc3ccc4c(c3)OCO4)CC2)ccc1C (stereo not given),i,i,i,i,-7,·,·,·,·,
CC(C)NC(=O)c1cc2cc(Br)ccc2oc1=O,i,i,i,i,-6,·,·,·,·,
Cc1ccc(O)c(-c2cc3ccccc3[nH]2)c1,i,i,i,10*,-6,132*,0.46,i,166%*,
COc1ccc(NS(=O)(=O)c2ccc3nc(COc4ccc5ccccc5c4)[nH]c3c2)cc1,i,i,i,i,-8,·,·,·,·,
CC(=O)c1cccc(NC(=O)c2ccc3c(c2)CCN3S(=O)(=O)c2ccccc2)c1,i,i,i,6*,-9,65*,0.53,i,78%*,
Cc1ccc(-n2nc3c(N4CCC(C(=O)NCCc5cccs5)CC4)nnc(C)c3c2C)cc1,i,i,i,i,-6,·,·,·,·,
COC1=C/C(=C/c2c(N)n3nc(-c4ccc(C)cc4)sc3nc2=O)C=CC1=O,i,·,·,·,·,·,·,·,·,
Oc1ccccc1N1CCN(c2ncnc3scc(-c4ccccc4)c23)CC1,i,i,-8*,6*,-19,112*,0.41,91%*,156%*,KCNQ1 ephys val=i
COC(=O)c1ccc(N=Cc2c(C(F)(F)F)[nH][nH]c2=O)cc1,i,i,i,i,-13,·,·,·,·,
CC(=O)c1c(C)[nH]c(C(=O)NNC(=O)COc2cc(C)cc(C)c2)c1C,i,·,·,·,·,·,·,·,·,
SMILES,KCNK3 inh,KCNQ1 pot,KCNK9 inh,KCNQ1 inh,hERG protect,KCNQ1 block val,CHO KCNQ1 ctr,KCNQ2 spec,KCNQ1 KCNE1 spec,others
CCOc1ccc(Nc2nc(NCC3CCCO3)c3ccccc3n2)cc1 (stereo not given),i,i,i,11*,-30,134*,0.39,81%*,132%*,KCNQ1 ephys val=i
O=[N+]([O-])c1cc(/C=N\Nc2ccccn2)ccc1Cl,i,i,i,i,-5,·,·,·,·,
O=C(N/N=C/c1cccs1)c1cc(-c2ccc3ccccc3c2)n[nH]1,i,i,i,i,-9,·,·,·,·,
CN1/C(=C\C=C(C#N)C#N)C(C)(C)c2ccccc21,i,i,i,26*,-10,+,0.015*,i,i,
CN(C)CCCOC(=O)c1sc2ccccc2c1Cl,i,i,i,i,-8,·,·,·,·,
COCCOc1ccc(C(F)(F)F)cc1NC(=O)c1ccccc1,i,i,i,i,-14,·,·,·,·,
Cc1cccc(N(C(=O)c2nsc(Cl)c2Cl)C(C(=O)NC2CCCC2)c2ccc(O)cc2)c1 (stereo not given),i,i,i,i,-10,·,·,·,·,
Cc1cc(C)c(-c2cc(NC(=O)COC(=O)c3ccc(NC(=O)CC#N)cc3)n(-c3ccccc3)n2)cc1C,i,i,i,6*,-9,156*,0.47,64%*,137%*,KCNQ1 ephys val=i
O=C(COc1ccc(Nc2ccccc2)cc1)Nc1ccncc1,i,i,i,8*,-21,94*,0.54,i,i,
Cc1c(NC(=O)C(C)OC(=O)c2ccc([N+](=O)[O-])cc2Cl)c(=O)n(-c2ccccc2)n1C (stereo not given),i,·,·,·,·,·,·,·,·,
CCn1c(/C=C/c2ccc(O)c(O)c2)nc2ccccc2c1=O,i,i,i,7*,-17,30*,0.52,i,i,
CC(NS(=O)(=O)c1ccccc1)C(c1cccs1)N1CCN(C)CC1 (stereo not given),i,i,i,i,-4,·,·,·,·,
CSc1cccc(NC(=O)Nc2ccc(Cl)cc2)c1,i,i,i,17*,-17,68*,0.39,61%*,44%*,
